{"source": "ChEMBL document CHEMBL4706672", "about": "(J Med Chem, 2021)", "key": {"BXPC-3 [1]": {"system": "BXPC-3", "assay": "Antiproliferative activity against human BxPC-3 cells assessed as reduction in cell viability incubated for 3 days by MTT assay", "format": "functional, cell-based", "settings": "BXPC-3, 72 h"}, "[2]": {"assay": "Selectivity index, ratio of IC50 for antiproliferative activity against human HEK293 cell by MTT assay to IC50 for inhibition of IL-6 induced STAT3 transcription in human HEK293 cells", "in_short": "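HEK-293 cells carrying an SIE-luc2P STAT3 reporter, seeded 10,000/well, stimulated with IL6 at 100 ng/ml for 24 h, then given compound for 24 h; luciferase reagent added and luminescence read after 5 min. A parallel 24 h MTT assay was run in the same cells. Mean ± SD of three independent experiments.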"}, "[3]": {"biological_target": "T1, Protein cereblon/Signal transducer and activator of transcription 3 (Homo sapiens, UniProt P40763+Q96SW2)", "T1 sequence (P40763 2-770 limits assumed)": "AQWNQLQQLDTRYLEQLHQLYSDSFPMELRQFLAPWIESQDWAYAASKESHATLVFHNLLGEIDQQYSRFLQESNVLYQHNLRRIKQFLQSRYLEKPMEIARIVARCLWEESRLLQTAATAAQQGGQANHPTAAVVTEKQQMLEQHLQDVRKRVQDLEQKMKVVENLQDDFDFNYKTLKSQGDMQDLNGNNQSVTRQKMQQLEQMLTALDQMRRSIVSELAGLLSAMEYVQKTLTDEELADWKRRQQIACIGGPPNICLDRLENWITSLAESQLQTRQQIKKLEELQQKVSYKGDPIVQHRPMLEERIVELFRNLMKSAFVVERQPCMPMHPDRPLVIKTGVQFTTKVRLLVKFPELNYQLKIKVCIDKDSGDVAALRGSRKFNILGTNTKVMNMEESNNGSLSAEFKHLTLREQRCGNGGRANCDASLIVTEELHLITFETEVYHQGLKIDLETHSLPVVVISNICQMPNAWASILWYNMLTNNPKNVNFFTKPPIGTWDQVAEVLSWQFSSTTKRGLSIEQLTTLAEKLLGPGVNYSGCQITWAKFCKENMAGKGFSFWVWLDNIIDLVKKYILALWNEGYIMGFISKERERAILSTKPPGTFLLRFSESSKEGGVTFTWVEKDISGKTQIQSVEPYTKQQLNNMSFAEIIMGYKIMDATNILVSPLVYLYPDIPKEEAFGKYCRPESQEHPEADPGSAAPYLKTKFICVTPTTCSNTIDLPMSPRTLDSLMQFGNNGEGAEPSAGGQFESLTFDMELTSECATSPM", "T1 sequence (Q96SW2 whole entry partner)": "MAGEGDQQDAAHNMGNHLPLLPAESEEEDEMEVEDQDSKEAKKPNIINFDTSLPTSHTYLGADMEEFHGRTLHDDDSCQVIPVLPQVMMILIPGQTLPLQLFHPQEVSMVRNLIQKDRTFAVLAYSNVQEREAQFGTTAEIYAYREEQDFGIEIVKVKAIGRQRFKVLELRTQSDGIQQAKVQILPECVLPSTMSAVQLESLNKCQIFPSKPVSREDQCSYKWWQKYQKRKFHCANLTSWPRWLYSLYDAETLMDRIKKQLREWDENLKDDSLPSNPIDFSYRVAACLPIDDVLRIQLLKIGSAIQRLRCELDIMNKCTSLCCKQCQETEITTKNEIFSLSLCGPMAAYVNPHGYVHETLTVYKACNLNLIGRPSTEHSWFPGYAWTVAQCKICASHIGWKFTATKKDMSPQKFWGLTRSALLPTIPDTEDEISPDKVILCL", "assay": "Protac activity at CRBN/STAT3 in human BxPC-3 cells assessed as increase in inhibition of STAT3 protein levels at 2 to 3 uM incubated for 16 hrs in presence of protein synthesis inhibitor cycloheximide by western blot analysis", "format": "cell-based", "settings": "dose 2-3 µM", "in_short": "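BxPC-3 cells pretreated 1 h with cycloheximide, then test agent for 16 h. Lysates immunoblotted for STAT3 and NQO1 against GAPDH, fluorescent imaging.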"}, "[4]": {"biological_target": "Protein cereblon/E3 ubiquitin-protein ligase ZFP91 (Homo sapiens, UniProt Q96SW2+Q96JP5)", "assay": "Protac activity at CRBN/ZFP91 in human BxPC-3 cells assessed as induction of ZF91 degradation incubated for 16 hrs by western blot analysis", "format": "cell-based", "in_short": "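BxPC-3 cells treated for 4, 16 or 24 h across a concentration series. ZFP91 immunoblotted against GAPDH; bands quantified by densitometry, DC50 calculated from dose-response curves of the densitometry.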"}, "[5]": {"biological_target": "Protein cereblon/Apoptosis-stimulating of p53 protein 2 (Homo sapiens) (UniProt Q96SW2+Q13625)", "assay": "Protac activity at CRBN/TP53BP2 in human BxPC-3 cells assessed as TP53BP2 degradation incubated for 16 hrs by proteomic analysis", "format": "cell-based", "in_short": "(§1)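 BxPC-3 cells exposed 16 h in triplicate (control, PROTAC) or duplicate (other arms); lysed in RIPA at 4 °C, 75 μg protein per sample. Reduced with DTT (1 h, 55 °C), alkylated with 2-chloroacetamide, acetone-precipitated, trypsin-digested overnight at 37 °C, TMT 10plex labelled, relative quantitation by LC-tandem MS.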"}, "[6]": {"biological_target": "Protein cereblon/G2/mitotic-specific cyclin-B1 (Homo sapiens) (UniProt P14635+Q96SW2)", "assay": "Protac activity at CRBN/CCNB1 in human BxPC-3 cells assessed as CCNB1 degradation incubated for 16 hrs by proteomic analysis", "format": "cell-based", "in_short": "(§2)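 TMT 10plex proteomics. […] Samples (75 μg) were reduced with DTT, alkylated with 2-chloroacetamide, acetone-precipitated, trypsin-digested overnight at 37 °C and TMT-labeled for LC-MS/MS relative quantitation.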"}, "[7]": {"biological_target": "Protein cereblon/WD repeat- and FYVE domain-containing protein 4 (Homo sapiens) (UniProt Q96SW2+Q6ZS81)", "sequence (Q6ZS81 whole entry, looked up, the tested form may be a part)": "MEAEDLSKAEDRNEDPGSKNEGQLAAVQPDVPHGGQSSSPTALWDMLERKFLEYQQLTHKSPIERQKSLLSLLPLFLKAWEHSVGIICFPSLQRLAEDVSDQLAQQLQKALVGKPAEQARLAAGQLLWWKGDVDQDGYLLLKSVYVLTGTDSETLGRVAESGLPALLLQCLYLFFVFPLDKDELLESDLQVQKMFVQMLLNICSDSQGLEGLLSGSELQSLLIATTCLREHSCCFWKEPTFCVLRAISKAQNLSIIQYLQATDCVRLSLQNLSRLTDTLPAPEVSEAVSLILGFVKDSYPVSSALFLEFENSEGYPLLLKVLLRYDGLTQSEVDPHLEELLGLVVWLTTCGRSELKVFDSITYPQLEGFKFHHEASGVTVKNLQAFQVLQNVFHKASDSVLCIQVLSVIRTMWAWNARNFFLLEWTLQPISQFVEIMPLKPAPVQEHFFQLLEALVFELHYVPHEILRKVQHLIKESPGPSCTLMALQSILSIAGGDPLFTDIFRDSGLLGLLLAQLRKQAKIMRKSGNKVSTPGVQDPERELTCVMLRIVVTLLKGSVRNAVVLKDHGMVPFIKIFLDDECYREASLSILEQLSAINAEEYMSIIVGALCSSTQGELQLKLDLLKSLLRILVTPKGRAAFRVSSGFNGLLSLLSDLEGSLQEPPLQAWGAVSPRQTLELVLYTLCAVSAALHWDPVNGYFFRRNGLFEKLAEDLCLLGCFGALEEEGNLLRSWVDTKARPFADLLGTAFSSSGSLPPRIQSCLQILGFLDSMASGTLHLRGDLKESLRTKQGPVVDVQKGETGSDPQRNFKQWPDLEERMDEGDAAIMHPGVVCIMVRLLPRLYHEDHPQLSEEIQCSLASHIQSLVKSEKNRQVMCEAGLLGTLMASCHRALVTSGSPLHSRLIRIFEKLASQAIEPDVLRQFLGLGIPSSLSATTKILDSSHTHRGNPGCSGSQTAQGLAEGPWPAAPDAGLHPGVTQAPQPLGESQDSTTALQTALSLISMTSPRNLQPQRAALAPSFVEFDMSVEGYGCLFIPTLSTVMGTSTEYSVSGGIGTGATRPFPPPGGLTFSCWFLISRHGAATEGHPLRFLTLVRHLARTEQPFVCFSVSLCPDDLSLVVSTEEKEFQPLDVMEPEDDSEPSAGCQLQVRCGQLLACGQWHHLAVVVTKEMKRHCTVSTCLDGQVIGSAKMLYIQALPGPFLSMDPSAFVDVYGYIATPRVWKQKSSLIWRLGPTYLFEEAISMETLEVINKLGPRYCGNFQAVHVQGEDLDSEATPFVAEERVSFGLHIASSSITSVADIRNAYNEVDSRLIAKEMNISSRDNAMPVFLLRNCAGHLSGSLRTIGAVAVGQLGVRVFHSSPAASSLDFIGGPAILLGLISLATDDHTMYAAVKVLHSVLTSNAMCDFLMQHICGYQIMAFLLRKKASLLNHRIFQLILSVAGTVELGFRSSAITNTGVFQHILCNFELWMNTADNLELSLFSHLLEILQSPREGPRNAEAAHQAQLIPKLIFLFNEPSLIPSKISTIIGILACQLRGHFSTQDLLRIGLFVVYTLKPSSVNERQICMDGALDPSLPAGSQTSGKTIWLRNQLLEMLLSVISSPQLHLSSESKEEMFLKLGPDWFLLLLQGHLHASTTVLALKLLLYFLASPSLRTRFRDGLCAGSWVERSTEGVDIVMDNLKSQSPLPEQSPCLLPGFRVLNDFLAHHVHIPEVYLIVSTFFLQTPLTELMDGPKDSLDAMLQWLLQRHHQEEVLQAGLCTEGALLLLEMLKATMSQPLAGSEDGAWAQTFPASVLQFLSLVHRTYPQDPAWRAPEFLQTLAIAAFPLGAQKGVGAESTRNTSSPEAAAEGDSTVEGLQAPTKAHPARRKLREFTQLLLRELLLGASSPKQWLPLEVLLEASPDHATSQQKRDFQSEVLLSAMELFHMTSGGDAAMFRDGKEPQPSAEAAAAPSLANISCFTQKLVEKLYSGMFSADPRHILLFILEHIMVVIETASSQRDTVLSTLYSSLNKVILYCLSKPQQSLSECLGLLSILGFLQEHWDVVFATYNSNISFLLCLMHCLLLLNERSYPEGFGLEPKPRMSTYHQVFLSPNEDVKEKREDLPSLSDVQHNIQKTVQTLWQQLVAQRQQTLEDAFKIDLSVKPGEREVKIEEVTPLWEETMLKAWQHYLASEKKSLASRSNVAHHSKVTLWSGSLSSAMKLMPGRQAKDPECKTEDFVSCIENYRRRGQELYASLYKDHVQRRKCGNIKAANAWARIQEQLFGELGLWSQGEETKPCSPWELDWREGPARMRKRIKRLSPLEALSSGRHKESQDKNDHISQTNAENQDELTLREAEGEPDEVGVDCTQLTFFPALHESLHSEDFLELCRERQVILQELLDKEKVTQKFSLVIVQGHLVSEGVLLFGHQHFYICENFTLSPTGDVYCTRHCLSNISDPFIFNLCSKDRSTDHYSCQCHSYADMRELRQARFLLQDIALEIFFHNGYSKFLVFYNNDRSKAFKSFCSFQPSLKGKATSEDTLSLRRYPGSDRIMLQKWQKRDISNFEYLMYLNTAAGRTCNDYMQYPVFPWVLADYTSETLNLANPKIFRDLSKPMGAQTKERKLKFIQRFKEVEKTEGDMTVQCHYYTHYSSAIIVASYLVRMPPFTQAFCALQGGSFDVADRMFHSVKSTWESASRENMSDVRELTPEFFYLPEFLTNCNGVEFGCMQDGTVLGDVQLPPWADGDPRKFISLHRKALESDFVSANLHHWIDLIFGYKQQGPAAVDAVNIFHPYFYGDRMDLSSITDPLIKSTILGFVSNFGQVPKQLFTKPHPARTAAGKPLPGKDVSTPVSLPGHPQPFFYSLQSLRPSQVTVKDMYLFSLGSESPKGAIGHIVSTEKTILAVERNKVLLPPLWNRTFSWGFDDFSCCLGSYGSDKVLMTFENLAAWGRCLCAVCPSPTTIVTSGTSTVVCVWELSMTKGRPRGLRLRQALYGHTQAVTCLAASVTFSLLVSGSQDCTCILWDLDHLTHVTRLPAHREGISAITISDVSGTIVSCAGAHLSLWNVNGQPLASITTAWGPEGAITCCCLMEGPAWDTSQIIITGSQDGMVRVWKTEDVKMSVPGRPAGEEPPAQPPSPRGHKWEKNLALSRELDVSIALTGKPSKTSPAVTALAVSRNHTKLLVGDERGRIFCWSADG", "sequence (Q96SW2 whole entry, looked up, the tested form may be a part)": "as the sequence (Q96SW2 whole entry partner) above", "assay": "Protac activity at CRBN/WDFY4 in human BxPC-3 cells assessed as WDFY4 degradation incubated for 16 hrs by proteomic analysis", "format": "cell-based", "in_short": "as §1"}, "[8]": {"biological_target": "Protein cereblon/Cold shock domain-containing protein E1 (Homo sapiens) (UniProt Q96SW2+O75534)", "assay": "Protac activity at CRBN/CSDE1 in human BxPC-3 cells assessed as CSDE1 degradation incubated for 16 hrs by proteomic analysis", "format": "cell-based", "in_short": "as §2"}, "[9]": {"biological_target": "Protein cereblon/Adhesion G-protein coupled receptor G1 (Homo sapiens) (UniProt Q96SW2+Q9Y653)", "assay": "Protac activity at CRBN/ADGRG1 in human BxPC-3 cells assessed as ADGRG1 degradation incubated for 16 hrs by proteomic analysis", "format": "cell-based", "in_short": "as §2"}, "[10]": {"biological_target": "T1, Protein cereblon/Signal transducer and activator of transcription 3", "assay": "Protac activity at CRBN/STAT3 in human BxPC-3 cells assessed as STAT3 degradation incubated for 16 hrs by proteomic analysis", "format": "cell-based", "in_short": "as §1"}, "[11]": {"biological_target": "Protein cereblon/Anamorsin (Homo sapiens) (UniProt Q96SW2+Q6FI81)", "sequence (Q6FI81 whole entry, looked up)": "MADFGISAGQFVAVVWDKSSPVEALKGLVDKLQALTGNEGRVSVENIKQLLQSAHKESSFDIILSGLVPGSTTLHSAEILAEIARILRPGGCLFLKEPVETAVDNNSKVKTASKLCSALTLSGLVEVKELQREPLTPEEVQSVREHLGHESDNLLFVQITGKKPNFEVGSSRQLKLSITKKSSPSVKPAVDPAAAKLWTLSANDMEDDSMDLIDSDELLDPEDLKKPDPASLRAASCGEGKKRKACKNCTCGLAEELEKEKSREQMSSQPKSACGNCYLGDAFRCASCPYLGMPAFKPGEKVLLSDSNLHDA", "sequence (Q96SW2 whole entry, looked up)": "as the sequence (Q96SW2 whole entry partner) above", "assay": "Protac activity at CRBN/CIAPIN1 in human BxPC-3 cells assessed as CIAPIN1 degradation incubated for 16 hrs by proteomic analysis", "format": "cell-based", "in_short": "as §2"}, "[12]": {"biological_target": "Protein cereblon/Cyclin-D1-binding protein 1 (Homo sapiens) (UniProt Q96SW2+O95273)", "assay": "Protac activity at CRBN/CCNDBP1 in human BxPC-3 cells assessed as CCNDBP1 degradation incubated for 16 hrs by proteomic analysis", "format": "cell-based", "in_short": "as §2"}, "[13]": {"assay": "Upregulation of RND3 protein levels in human BxPC-3 cells incubated for 16 hrs by proteomic analysis", "format": "functional", "in_short": "as §1"}, "[14]": {"assay": "Upregulation of GDF15 protein levels in human BxPC-3 cells incubated for 16 hrs by proteomic analysis", "format": "functional", "in_short": "as §1"}, "BXPC-3 [15]": {"system": "BXPC-3", "assay": "Inhibition of colony formation in human BxPC-3 cells assessed as reduction in colony formation at 0.06 to 0.5 uM incubated for 7 to 10 days in presence of NQO1 inhibitor dicoumarol", "settings": "dose 0.06-0.5 µM"}}, "note": "The source made the active and inactive calls. The calls are words filed in the database; no cut-off is given here.", "data": [{"molecule": "O=C1CCC(N2C(=O)c3cccc(NCCCCCC4CCN(CCNC(=O)c5cc6c(o5)C(=O)c5ccccc5C6=O)CC4)c3C2=O)C(=O)N1", "note": "(stereo not given)", "values": [{"measurement": "IC50", "setting": "BXPC-3 [1]", "result": 800, "unit": "nM"}, {"measurement": "Ratio IC50", "setting": "[2]", "result": 7}, {"measurement": "Activity", "setting": "[3]", "result": "Active"}, {"measurement": "DC50", "setting": "[4]", "result": 80, "unit": "nM"}, {"measurement": "log2FC", "setting": "[5]", "result": -1.02}, {"measurement": "log2FC", "setting": "[6]", "result": -0.84}, {"measurement": "log2FC", "setting": "[7]", "result": -0.78}, {"measurement": "log2FC", "setting": "[8]", "result": -0.75}, {"measurement": "log2FC", "setting": "[9]", "result": -0.69}, {"measurement": "log2FC", "setting": "[10]", "result": -0.69}, {"measurement": "log2FC", "setting": "[11]", "result": -0.59}, {"measurement": "log2FC", "setting": "[12]", "result": -0.59}, {"measurement": "log2FC", "setting": "[13]", "result": 0.98}, {"measurement": "log2FC", "setting": "[14]", "result": 0.69}, {"measurement": "inhibition", "setting": "BXPC-3 [15]", "result": "Active"}]}]}
